In PubChem BioAssay AID719 (SRMLSC, 2007) one finds viability data, which are given here for 63 molecules.

SMILES strings stand for the structures. Among all 85,000 compounds or so, about 940 (1.1%) were called active. The sample holds actives, similar compounds and a random draw of the others, so the mix is not that of the screen. Values without a mark were called inactive.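 Rule for the calls: active = viability at or below 50% in the single dose screen; inactive = viability above 50%.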

Broadly, the viability is a read-out of living cells in per cent, often relative to untreated cells.

The assay in a line: antiproliferative effect on LL 47 fibroblasts – human, LL 47 cells, CellTiter-Glo luminescence, primary screen (AID 719).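 Note: compound exposure lasted 72 h before the ATP readout; 100% = median luminescence of untreated cell-only wells.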 The conditions noted are these: LL 47 human lung fibroblast viability, ATP luminescence; at 10 µM; active compounds read low. Summed up:
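Times – overnight cell rest, 72 h compound treatment at 37 °C · Test system – human lung fibroblast line LL 47, low passage · Amount – 1,150 cells in each well · Controls – cell-only wells, no compound · Doses – 0.1% DMSO in all compound wells · Measured by – CellTiter-Glo luminescence · Buffer or medium – IMEM plus 15% FBS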
A general note: In ATP-based viability assays light output follows the ATP content of the culture.
Turning to `Cc1cc(C(=O)OC(C)C(=O)Nc2cccc(S(=O)(=O)N3CCOCC3)c2)c(C)o1` (stereo not drawn), the viability was 30.6% (active).
The value for `Cc1cc(=O)oc2cc(NC(=O)C3CC(=O)N(Cc4ccccc4)C3)ccc12` (stereo not drawn) was 103%.
For `Cc1ccc(N(Cc2ccc(C(=O)Nc3ccccc3C(=O)NCc3ccco3)cc2)S(C)(=O)=O)cc1C` the value was 97%.
Consider `Cc1ccccc1-n1c(C)cc(/C=C2\NC(=O)NC2=O)c1C`, for which the viability was 77.2%.
The value for `C/C(=N\NC(=O)c1ccc(C)cc1)C1C(=O)c2ccccc2C1=O` was 103%.
With `COc1ccc(-c2nnco2)cc1OC`, the viability was 103%.
In the case of `Cc1nc2ccccc2c(=O)n1CCCn1ccnc1`, the viability was 100%.
With `COc1ccccc1N1CCN(Cc2nnnn2CCc2ccccc2)CC1`, the viability was 101%.
On to `CS(=O)(=O)n1nc(-c2ccccc2)nc1NCc1ccco1`, for which the viability is 105%.
For the molecule `CCOC(=O)N1CCN(C(=O)c2nn(-c3ccc(C)cc3)c(=O)c3c2c2ccccc2n3C)CC1`, the viability is 19.7% (active).
Consider `CC(c1ccco1)N(C(=O)Nc1ccccc1)C1CCCCC1` (stereo not drawn), for which the viability is 97.3%.
On to `CCOc1cc(NC(=O)c2cnccn2)c(OCC)cc1NC(=O)c1ccc(C)cc1`, for which the viability is 97.9%.
As to `c1ccc2c(c1)C(=NC1CCCCC1)NC2=NC1CCCCC1`, the viability is 40.6% (active).
For `Cc1nc(NC(=O)C2CCCCC2)sc1C` the value was 108%; for `COc1ccc(Nc2ncc(C(=O)N3CCN(c4ccccc4OC)CC3)c3ccccc23)cc1`, 100%; for `Cc1cc(SCC(=O)c2ccccc2)nc(SCC(=O)c2ccccc2)n1`, 102%.
With `COc1ccccc1-c1nc(C#N)c(N2CCC(C(N)=O)CC2)o1`, the viability is 89.3%.
For the molecule `Cc1ccccc1N1CCN(CCCOc2ccc3c(C)cc(=O)oc3c2)CC1`, the viability was 94%.
For the molecule `Cc1nc(SCC(=O)Nc2cc(C)on2)c2c(C)c(C)sc2n1`, the viability is 99.4%.
On to `COc1ccccc1-n1nnnc1S(=O)(=O)Cc1ccc(Cl)cc1`, for which the viability was 25% (active).
Take `Cc1ccc(/C=N/NC(=O)C2=NNC(c3ccccc3)(c3ccccc3)C2)c(O)c1`: the viability is 19.2% (active).
For `CCOc1ccccc1NC(=O)C1CCCN(C(=O)Nc2ccccc2)C1` (stereo not drawn) the value was 106%; for `CCCn1nnc2sc3c(c2c1=O)CCC(C)C3` (stereo not drawn), 88.2%.
Take `O=C(Nc1cccc(F)c1)c1ccc(S(=O)(=O)N2CCCC2)cc1`: the viability is 109%.
On to `OC(CNCC1CCCO1)Cn1c2ccc(Br)cc2c2cc(Br)ccc21` (stereo not drawn), for which the viability was 2.96% (active).
As to `COC(=O)CSc1nc2c(c(C3CC=CCC3)c1C#N)CCC2` (stereo not drawn), the viability was 101%.
On to `CC(C)c1nc2ccc(C(=O)O)cc2[nH]1`, for which the viability was 98.8%.
In the case of `CCOC(=O)N1CCN(S(=O)(=O)c2ccc(C(=O)Nc3ccc(F)cc3F)cc2)CC1`, the viability is 47.5% (active).
In the case of `CCCc1[nH]nc2c1C(c1ccc(OC(=O)c3ccco3)cc1)C(C#N)=C(N)O2` (stereo not drawn), the viability was 95.1%.
Take `Cc1ccccc1CSCCNC(=O)c1ccc(Cl)c(S(=O)(=O)N2CCOCC2)c1`: the viability was 97.8%.
Turning to `Oc1c(CN2CCN(c3ccc(F)cc3)CC2)cc(Cl)c2cccnc12`, the viability was 22.4% (active).
For the molecule `COC(=O)c1ccc(NC(=O)C23CC4CC(C2)CC(n2cnc(Cl)n2)(C4)C3)cc1`, the viability is 96.5%.
On to `OC(CN=c1sc2ccccc2n1CC(O)COc1ccccc1)COc1ccccc1` (stereo not drawn), for which the viability is 86%.
`Cn1c(NC(=O)c2ccc3c(c2)OCO3)cc(=O)n(C)c1=O`: the viability was 97%.
On to `O=C1Nc2ccccc2C12Nc1ccccc1S2` (stereo not drawn), for which the viability was 92.1%.
For `COc1cccc2cc(C(=O)N3CCN(C(=O)c4ccccc4)CC3)c(=O)oc12`, the viability is 92.4%.
For `N=c1c2c(-c3ccccc3)c(-c3ccccc3)n(Cc3ccccc3)c2ncn1CCCO`, the viability was 39% (active).
With `Oc1c(Cl)cc(Cl)c(Cl)c1Cc1c(O)c(Cl)cc(Cl)c1Cl`, the viability is 46.4% (active).
Consider `CCCCOc1ccc(N(CC(=O)NCC2CCCO2)C(=O)CCC(=O)Nc2cc(C)ccn2)cc1` (stereo not drawn), for which the viability was 91.1%.
In the case of `C=CCO/N=C(\C)c1c(O)c(C)c(-c2ccccc2)n(-c2ccccc2)c1=O`, the viability is 99.4%.
For the molecule `CN(C)S(=O)(=O)c1ccc(N2CCCC2)c(C(=O)NCc2ccccc2)c1`, the viability was 98.3%.
For the molecule `CCOC(=O)c1ccc2c(c1)nc(C)n2CC`, the viability is 103%.
For `Cc1cccc(N2CCN(C(=O)c3cnn4c(C(F)F)cc(-c5ccccc5)nc34)CC2)c1C`, the viability is 87.9%.
For `O=C(Cn1cnc2c(nnn2Cc2ccc(F)cc2)c1=O)NCc1ccc2c(c1)OCO2` the value was 93.2%.
Regarding `CC(=O)Nc1ccc(S(=O)(=O)N2CCN(C(=O)c3ccccc3F)CC2)cc1`, the viability is 105%.
In the case of `COc1ccc(C)cc1S(=O)(=O)NCCc1ccccc1`, the viability is 97.6%.
The value for `CCCCNS(=O)(=O)c1ccc(S(=O)(=O)n2cnc3ccccc32)cc1` was 107%.
For `COc1ccc(CC(=O)Nc2ccc(-c3nnc(-c4ccc(C)cc4)o3)cc2)cc1`, the viability was 30.9% (active).
As to `COc1cccc(NC(=O)CN(C)S(=O)(=O)c2ccc(C)cc2)c1`, the viability is 93.1%.
For the molecule `COC(=O)C1=C(C(=O)OC)C2(OC1c1ccc(Br)cc1)C(=O)c1ccccc1C2=O` (stereo not drawn), the viability is 105%.
`CN1CCN(CCCNC(=O)c2cc3c(=O)oc4ccccc4c3s2)CC1`: the viability is 105%.
Turning to `C/C=C/C(=O)Nc1nnc(C(C)C)s1`, the viability was 103%.
In the case of `CC1(C)NC(=O)N(CCCCSc2ccc(Cl)cc2)C1=O`, the viability was 95%.
As to `COc1ccc(N2CCN(Cc3ccc(Br)s3)CC2)cc1`, the viability is 100%.
For `CN(C)CCNC(CC(=O)Nc1ccc(Cl)c(Cl)c1)C(=O)O` (stereo not drawn) the value was 102%.
In the case of `COc1ccc(C2=CC(c3cccc(OC)c3)n3nnnc3N2)cc1` (stereo not drawn), the viability was 86.1%.
For `CCCc1[nH]nc2c1C(c1ccc(Br)s1)C(C#N)=C(N)O2` (stereo not drawn) the value was 33.5% (active); for `Cc1cc(C)n(-c2nnc(C)n2NC(=O)c2cccc(Cl)c2)n1`, 94.7%.
On to `Cc1nc(NC(=O)CN(C)S(=O)(=O)c2ccc(Cl)cc2)sc1C`, for which the viability is 98.6%.
Consider `COC(=O)Nc1nc2ccc(Sc3ccccc3)cc2[nH]1`, for which the viability is 47.2% (active).
On to `O=C(CCn1c(SCC(=O)c2ccccc2)nc2ccccc2c1=O)NCc1ccc(F)cc1`, for which the viability is 103%.
Regarding `CC/C(O)=N\S(=O)(=O)c1ccc(N=NN(C)C)cc1`, the viability was 97.5%.
Take `COc1ccc(-c2cc(C(F)(F)F)nc(NCc3cccnc3)n2)cc1`: the viability was 87.3%.
